CaV13 ICDI inh: Primary screen for inhibitors of IQ motif and Ca2+-dependent inactivation inhibitor domain binding in CACNA1D, Förster resonance energy transfer in living cells, …. HEK cells, CFP/YFP FRET ICDI-IQ, plate reader, 10 min; percent FRET-ratio fall versus neutral wells. inhibition, % at 12.3 µM. actives 0.098% (n = 340,000);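 active means mean replicate inhibition of at least 30% and at least 1% of replicates passing that level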;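 further: 0% = median of the neutral control wells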
LGR2 antag: Drosophila LGR2 receptor signaling inhibition; HEK293 LGR2, CRE-luciferase, bursicon-stimulated, 4 h; inhibition, % at 9.99 µM; actives 0.35% (n = 380,000); AID 720647;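 active means drop in luminescence signal, shown as inhibition above about 50% in the replicate tests, limit read from the data, passing the limit was not always enough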;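 further: agonist challenge used bursicon conditioned medium at about half maximal strength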
TROY signal inh: inhibitors of TROY-dependent NF-kB signaling; Q293 LMP1-TROYcd NF-kB luciferase reporter, 4 h; inhibition, % at 10 µM; actives 0.98% (n = 360,000);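 active means compounds whose plate-normalised and pattern-corrected inhibition of the luciferase reporter signal at the single screening dose is 50% or more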
Xi reactivation: X-chromosome reactivation activator | XiGFP mouse fibroblasts, % GFP-positive cells imaging, 3 d; cells co-treated with 5-aza-dC sensitizer; scaled so ellipticine positive control = 100% | actives 0.055% (n = 360,000) | activation, % at 7.58 µM;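 active means mean normalized replicate activation at least 10% and every replicate at or above 10%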;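 further: 0% = median of on-plate neutral control wells and 100% = ellipticine 6 µM median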
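System: XiGFP fibroblasts, SV40-immortalized. Medium: DMEM plus 5-aza-dC sensitizer. Doses: single point. Timing: 3 d treatment, 15 min room-temperature fixation. Control set: ellipticine 6 µM.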
TWEAK Fn14 block: blocks TWEAK-Fn14 interaction in a reporter cell assay; TWEAK-stimulated Fn14 reporter cells, luciferase luminescence, 8 h; inhibition, % at 10 µM; actives 2% (n = 360,000); AID 1159606; in the data active means inhibition above about 50%
Active calls of the source: *. Only some compounds are listed: those with a hit (about 2% of all), similar ones and a draw of the others.

What do the screens show for `CCc1ccc(Nc2n[n+](-c3ccccc3)c(-c3cc(OC)c(OC)cc3Br)s2)cc1`?
CaV13 ICDI inh: -10; LGR2 antag: 1; TROY signal inh: -4; Xi reactivation: 0; TWEAK Fn14 block: -24

How did CCS(=O)(=O)c1ncc(Cl)c(C(=O)Nc2ccc(S(=O)(=O)N(C)c3ccccc3)cc2)n1 do in these assays?
CaV13 ICDI inh: -2; LGR2 antag: 9; TROY signal inh: 88*; Xi reactivation: 0; TWEAK Fn14 block: 100*

Results for C[C@H](CO)N1C[C@H](C)[C@@H](CN(C)C(=O)CN(C)C)Oc2cc(-c3cccnc3)ccc2S1(=O)=O ?
LGR2 antag: 8; Xi reactivation: -1

What do the screens show for `COc1ccc2c(c1)CC/C(=C/c1ccccn1)C2=O`?
CaV13 ICDI inh: -1; LGR2 antag: 15; TROY signal inh: 1; Xi reactivation: 0; TWEAK Fn14 block: 40

Results for C[C@@H]1CCCCO[C@H](CN(C)Cc2ccc3c(c2)OCO3)[C@@H](C)CN([C@@H](C)CO)C(=O)c2cc(NS(C)(=O)=O)ccc2O1 ?
LGR2 antag: 1; Xi reactivation: 0

Results for CC(C)(C)[C@H]1C=C(C(=O)Nc2ccccc2)O[C@@H](OCc2ccc(CO)cc2)C1 ?
CaV13 ICDI inh: -12; LGR2 antag: -21; TROY signal inh: 18; Xi reactivation: 0; TWEAK Fn14 block: -15

How did CCOC(=O)/C(C#N)=C/c1cc(C)n(-c2ccc(C)cc2)c1C do in these assays?
CaV13 ICDI inh: -5; LGR2 antag: -3; TROY signal inh: 50*; TWEAK Fn14 block: 42

What do the screens show for `O=C(C[C@H]1CC[C@H](NS(=O)(=O)c2cccc(F)c2)[C@@H](CO)O1)NCc1ccc2c(c1)OCO2`?
LGR2 antag: -26; Xi reactivation: 0

How did CN(C)CC(=O)N1CC2(C1)[C@@H](c1ccccc1)[C@@H](CO)N2S(=O)(=O)c1ccccc1 do in these assays?
LGR2 antag: 9; Xi reactivation: 0

What do the screens show for `O=C(Nc1ccc(F)cc1)c1nc(S(=O)(=O)Cc2ccccc2)ncc1Cl`?
CaV13 ICDI inh: -13; LGR2 antag: -4; TROY signal inh: 69*; Xi reactivation: 0; TWEAK Fn14 block: 79*

What do the screens show for `Cc1nnc(NC(=O)CS(=O)(=O)Cc2ccccc2)s1`?
CaV13 ICDI inh: -3; LGR2 antag: 15; TROY signal inh: 1; Xi reactivation: 0; TWEAK Fn14 block: -2

How did O=c1c2c(-c3ccccc3)csc2nc2c3ccccc3c(NCCN3CCOCC3)nn12 do in these assays?
CaV13 ICDI inh: -2; LGR2 antag: 64*; TROY signal inh: 6; Xi reactivation: 0; TWEAK Fn14 block: -19

What do the screens show for `CC(C)[C@@H]1COCn2nncc2CC[C@H](Cc2ccccc2)C(=O)N1`?
LGR2 antag: 2; Xi reactivation: 0

What do the screens show for `COc1ccc2c(c1)CCCN2C(N)=O`?
CaV13 ICDI inh: -8; LGR2 antag: -1; TROY signal inh: 4; TWEAK Fn14 block: 58*

What do the screens show for `CC(=O)Nc1cccc(-c2cnc(N)c(C(=O)c3cccnc3)n2)c1`?
TROY signal inh: 38; TWEAK Fn14 block: 82*

How did CCc1ccc(NC(=O)CSc2nc(CSc3ccc(C)cc3)cc(=O)[nH]2)cc1 do in these assays?
CaV13 ICDI inh: -5; LGR2 antag: 6; TROY signal inh: 8; Xi reactivation: 0; TWEAK Fn14 block: -37

How did CC(C)(C)n1ncc2c(=O)n(Cc3cccc(Cn4cnc5c(cnn5C(C)(C)C)c4=O)c3F)cnc21 do in these assays?
CaV13 ICDI inh: -4; LGR2 antag: 2; TROY signal inh: 48; Xi reactivation: 0; TWEAK Fn14 block: 82*

What do the screens show for `COc1ccc(NC(=O)N2CCCc3ccccc32)c(OC)c1`?
CaV13 ICDI inh: -7; LGR2 antag: 3; TROY signal inh: 70*; Xi reactivation: 0; TWEAK Fn14 block: 51*

How did O=C(/C=C/c1ccc([N+](=O)[O-])cc1)Nc1cccc(C(=O)Nc2ccccc2C(=O)O)c1 do in these assays?
CaV13 ICDI inh: -20; LGR2 antag: -4; TROY signal inh: 9; Xi reactivation: 0; TWEAK Fn14 block: 71*

Results for O=C(Nc1ccc([N+](=O)[O-])cc1Cl)c1cc(Cl)ccc1O ?
CaV13 ICDI inh: -6; LGR2 antag: -107; TROY signal inh: 61*; Xi reactivation: 0; TWEAK Fn14 block: 100*

Results for COC(=O)C1=C(C)N(Cc2cccc(C(F)(F)F)c2)C(=NCc2ccc(C(F)(F)F)cc2)NC1c1ccc(Cl)cc1 (configuration not stated) ?
CaV13 ICDI inh: -4; LGR2 antag: 55*; Xi reactivation: 0

What do the screens show for `Cc1cc(C(=O)CN2C(=O)C(=O)N(Cc3ccccc3)C2=O)c(C)n1-c1ccccc1F`?
CaV13 ICDI inh: -5; LGR2 antag: 4; TROY signal inh: -6; Xi reactivation: 0; TWEAK Fn14 block: 16

How did O=C(N/N=C/c1cc([N+](=O)[O-])ccc1O)NC12CC3CC(CC(C3)C1)C2 do in these assays?
CaV13 ICDI inh: -6; TROY signal inh: 85*; Xi reactivation: 0; TWEAK Fn14 block: 93*

How did C[C@@H]1CN([C@@H](C)CO)C(=O)Cc2cc(NC(=O)Nc3ccc(F)cc3)ccc2O[C@@H]1CN(C)Cc1ccc(Oc2ccccc2)cc1 do in these assays?
LGR2 antag: 2; Xi reactivation: 0

Results for C/C(=C\c1ccccc1F)C(=O)c1c(C)cc(C)[nH]c1=O ?
CaV13 ICDI inh: -5; LGR2 antag: 9; TROY signal inh: -3; Xi reactivation: 0; TWEAK Fn14 block: 31

How did N=c1oc2ccc(Cl)cc2cc1C(=O)Nc1ccc(F)cc1 do in these assays?
CaV13 ICDI inh: -20; LGR2 antag: -41; TROY signal inh: -44; Xi reactivation: 0; TWEAK Fn14 block: 6

How did O=C(O)c1cccc(N/N=C/c2cccc3ccccc23)c1 do in these assays?
CaV13 ICDI inh: -17; LGR2 antag: -19; TROY signal inh: -56; Xi reactivation: 0; TWEAK Fn14 block: -34

How did COc1ccc(NC(=O)C2Cc3c(-c4ccccc4Oc4ccccc4)ccnc3O2)cn1 (configuration not stated) do in these assays?
CaV13 ICDI inh: -4; LGR2 antag: 19; TROY signal inh: 28; Xi reactivation: 0; TWEAK Fn14 block: 47

What do the screens show for `O=C(Nc1ccccc1)c1cn2ccccc2n1`?
CaV13 ICDI inh: 6; LGR2 antag: inconclusive; TROY signal inh: 45; Xi reactivation: -1; TWEAK Fn14 block: 89*

What do the screens show for `Cc1sc2ncnc(Sc3nnnn3-c3ccccc3)c2c1C`?
LGR2 antag: 66*; TROY signal inh: 67*; TWEAK Fn14 block: 101*

How did Cc1cccc(C)c1NC(=O)CN(C)C(=O)C1CCN(c2ncnc3sc(C)c(C)c23)CC1 do in these assays?
CaV13 ICDI inh: -7; LGR2 antag: -7; TROY signal inh: 4; Xi reactivation: 0; TWEAK Fn14 block: 7

Results for O=C(O)c1cccc(-c2nc3ccccc3[nH]2)c1 ?
CaV13 ICDI inh: -15; LGR2 antag: 94*; TROY signal inh: -44; Xi reactivation: 0; TWEAK Fn14 block: 8
